Series [1] concerns Mus musculus. Nature of the series: Toxicity in Swiss mouse implanted with Swiss mouse EAT cells assessed as body weight at 15 mg/kg, ip administered for 1 to 9 days measured on day 5 (reference value: 22.6 g). Format: organism-based. The conditions noted are these: in vivo.
The test system of series [2] is Mus musculus. Briefly: Toxicity in Swiss mouse implanted with Swiss mouse EAC cells assessed as body weight at 25 mg/kg, ip administered for 1 to 9 days measured on day 9 (reference value: 27.7 g). The conditions noted are these: in vivo. The series is classed as organism-based, Ehrlich.
Series [3] deals with MCF7. Briefly: Induction of cell cycle arrest in human MCF7 cells assessed as accumulation at S phase at 20 uM after 24 hrs by propidium iodide-staining based FACS analysis (reference value: 30 %). Format: functional. Put shortly:
(§1)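 MCF-7 or PC-3 cells treated at indicated concentrations for 24 h, pelleted, PBS-washed, fixed in ice-cold 70% ethanol overnight at 4 °C. RNase 0.2 mg/mL 1 h at 37 °C, propidium iodide 10 µg/mL 30 min dark. 10,000 events (FL2-A vs FL2-W) by flow cytometry; fractions in apoptosis/sub-G1, G1, S, G2-M.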
On the technique in general: A flow cytometer gives signals particle by particle.

Series [4] in a line: Anticancer activity against Swiss mouse EAT cells implanted in Swiss mouse assessed as tumor growth inhibition at 25 mg/kg, ip administered for 1 to 9 days measured on day 13 relative to control. As to conditions: read-out: TGI. Format: functional. Put shortly:
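Solid tumor: 1 × 10^7 EAC cells (harvested from 8-10 day ascitic Swiss mice) injected intramuscularly into right thigh of male Swiss mice, day 0; randomized next day (n=7 treated, 10 control). Dosing i.p. days 1-9; saline 0.2 ml control, 5-FU 22 mg/kg reference.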

Series [5] is described as follows: Downregulation of PI3Kgamma expression in human MCF7 cells at 30 uM by Western blot analysis. The series is classed as functional, cell-based. An outline of the steps:
(§2)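 MCF-7 or PC-3 cells (2 × 10^6) treated with compound, lysed (1 × 10^6 cells) in cold NP-40 buffer with protease inhibitors 30 min on ice, 12,000 g 10 min 4 °C. 50 µg protein per lane on SDS-PAGE, PVDF transfer, 5% milk block, primary antibody 2 h, HRP secondary 1 h, ECL on film; β-actin internal control.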

Series [6] has as its system MCF7. Briefly: Induction of cell cycle arrest in human MCF7 cells assessed as accumulation at G2 phase at 20 uM after 24 hrs by propidium iodide-staining based FACS analysis (reference value: 20 %). Format: functional. An outline of the steps: as §1
Series [7] has as its system MCF7. Briefly: Induction of cell cycle arrest in human MCF7 cells assessed as accumulation at G1 phase at 10 uM after 24 hrs by propidium iodide-staining based FACS analysis (reference value: 50 %). Format: functional. An outline of the steps:
as §1

Series [8] concerns Mus musculus. Briefly: Toxicity in Swiss mouse implanted with Swiss mouse EAC cells assessed as body weight at 25 mg/kg, ip administered for 1 to 9 days measured on day 12 (reference value: 28.4 g). The series is classed as organism-based, Ehrlich. As to conditions: in vivo.
Series [9] has as its system MCF7. Briefly: Induction of cell cycle arrest in human MCF7 cells assessed as accumulation at G2 phase at 10 uM after 24 hrs by propidium iodide-staining based FACS analysis (reference value: 20 %). Format: functional. Put shortly:
as §1

Series [10] can be described thus: Downregulation of PI3Kbeta expression in human MCF7 cells at 30 uM by Western blot analysis. The series is classed as functional, cell-based. Put shortly:
as §2
For orientation: In western blotting, separated proteins are transferred to a membrane and probed.

The test system of series [11] is MCF7. Nature of the series: Induction of cell cycle arrest in human MCF7 cells assessed as accumulation at G1 phase at 20 uM after 24 hrs by propidium iodide-staining based FACS analysis (reference value: 50 %). The series is classed as functional. An outline of the steps:
as §1

Series [12] concerns PC-3. Briefly: Induction of cell cycle arrest in human PC3 cells assessed as accumulation at S phase at 20 uM after 24 hrs by propidium iodide-staining based FACS analysis (reference value: 44 %). The series is classed as functional. An outline of the steps:
as §1

Series [13] has as its system PC-3. Nature of the series: Induction of cell cycle arrest in human PC3 cells assessed as accumulation at G1 phase at 10 uM after 24 hrs by propidium iodide-staining based FACS analysis (reference value: 39 %). The series is classed as functional. An outline of the steps:
as §1

The nature of series [14]: Downregulation of PI3Kbeta expression in human PC3 cells at 30 uM by Western blot analysis. The series is classed as functional, cell-based. The conditions noted are these: PC-3. An outline of the steps: as §2
In series [15] the test system is PC-3. Nature of the series: Induction of cell cycle arrest in human PC3 cells assessed as accumulation at G2 phase at 30 uM after 24 hrs by propidium iodide-staining based FACS analysis (reference value: 17 %). The series is classed as functional. An outline of the steps: as §1

Each structure is given as a SMILES string.

For the compound `N#CCc1ccc(Nc2ncnc3ccc(-c4ccc5[nH]ccc5c4)cc23)cc1`, the Activity was 20 g in the series with Mus musculus [1]; 22.57 g in the series with Mus musculus [2]; 42% in the series on MCF7 [3]; 6% in series [5]; 7% in the series on MCF7 [6]; 59% in the series with MCF7 [7]. Also, the Activity was found to be 23.8 g in the series on Mus musculus [8], 1% in the series on MCF7 [9], 4% in series [10] and 51% in the series on MCF7 [11]. Moreover, the inhibition in vivo at 25 mg/kg in series [4] is 36.5%.

In the case of `N#CCc1ccc(Nc2ncnc3ccc(-c4cncc5ccccc45)cc23)cc1`, the Activity is 26% in the series with PC-3 [12], 44% in the series on PC-3 [13], 42% in [14] and 12% in the series with PC-3 [15].

Values taken from ChEMBL document CHEMBL3868583, “6-Aryl substituted 4-(4-cyanomethyl) phenylamino quinazolines as a new class of isoform-selective PI3K-alpha inhibitors” (Eur J Med Chem, 2016).
